V1aR counter: agonists of human V1a receptor, primary screen, counter-screen for OXTR agonist project, fluorescence, CHO-V1R cells; Vasopressin V1a receptor (Homo sapiens), P37288; Fluo-8 calcium fluorescence, agonist mode; 0% DMSO, 100% 3 nM vasopressin; activation, % at 3 µM; 320,000 tested, 0.25% active;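 active = activation above the mean activation of all tested compounds plus 3 SD, per screening run, cut at about 20% in these data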;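 also: signal is peak over basal fluorescence ratio across a 100 second FLIPR read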
OXTR potentiate: human OXTR potentiators, primary screen, fluorescence, CHO-OTR cells, Fluo-8 calcium; Oxytocin receptor (Homo sapiens), P30559; Fluo-8 calcium fluorescence, potentiator mode; 0% = oxytocin EC15, 100% = EC100; activation, % at 3 µM; 320,000 tested, 0.061% active; AID 2445, 2010;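 active = activation above that plate's cutoff, the mean activation of tested compounds plus 3 SD, cut at about 6.6% in these data, passing the limit was not always enough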;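 also: 100% uses oxytocin at 75 nM as the full agonist control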
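Replication – single well per compound, singlicate · Assay system – CHO cell line stably expressing human OTR · Timing – 6 min pre-incubation, 100 s read · Measure – normalized max/min fluorescence ratio, % activation · Doses – 3.0 µM, one dose · Detection – Fluo-8 calcium dye fluorescence · Probe or stimulus – oxytocin near EC15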
OX1R antag-1: antagonists of human orexin 1 receptor (OX1R). Orexin/Hypocretin receptor type 1 (Homo sapiens), O43613. OX1R-expressing cells, FRET antagonist read-out. inhibition, % at 6.6 µM. 330,000 tested, 1.8% active. AID 485270, 2010; in the data active = inhibition mostly above about 38%, no sharp cut-off; inactive = mostly below about 40%;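 also: 0% = agonist challenge alone and 100% = reference antagonist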
Target sequence (O43613 whole entry, looked up): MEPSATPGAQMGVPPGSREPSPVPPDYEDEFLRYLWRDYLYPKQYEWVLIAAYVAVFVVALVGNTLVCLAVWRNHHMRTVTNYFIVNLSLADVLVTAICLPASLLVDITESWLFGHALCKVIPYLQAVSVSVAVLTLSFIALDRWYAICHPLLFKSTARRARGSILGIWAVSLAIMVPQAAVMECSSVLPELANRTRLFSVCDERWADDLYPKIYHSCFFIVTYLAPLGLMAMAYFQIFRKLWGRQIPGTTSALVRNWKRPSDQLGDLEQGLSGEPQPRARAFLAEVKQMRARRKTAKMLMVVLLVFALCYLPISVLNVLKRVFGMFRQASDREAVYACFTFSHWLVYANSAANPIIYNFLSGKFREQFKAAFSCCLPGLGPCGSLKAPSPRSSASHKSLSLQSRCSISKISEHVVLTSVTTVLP
OXTR agonist: human OXTR agonists, primary screen, fluorescence, CHO-OTR cells, Fluo-8 calcium | Oxytocin receptor (Homo sapiens), P30559 | Fluo-8 calcium fluorescence; normalized: DMSO 0%, oxytocin 100% | activation, % at 3 µM | 320,000 tested, 0.32% active;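 active = activation above the mean of all tested compounds plus 3 SD, cutoff set per screening run, cut at about 20% in these data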;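 also: peak over basal fluorescence ratio from a 100 s FLIPR kinetic read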
OX1R antag-2: OX1R (HCRTR1) antagonists, primary screen, fluorescence, CHO/OX1R cells, Fluo-8 calcium, orexin A; Fluo-8 calcium fluorescence; AID 434989, 2010; Orexin/Hypocretin receptor type 1 (Homo sapiens), O43613; 330,000 tested, 0.43% active; inhibition, % at 5 µM;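 active = inhibition above its plate's threshold, mean inhibition of all tested compounds on the plate plus 3 SD, cut at about 37% in these data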;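 also: 0% = orexin A challenge wells and 100% = SB-334867-A antagonist wells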
CHO parental Ca: ATP-evoked calcium signal inhibitors, parental CHO, primary screen, counter-screen for OX1R antagonist project, cell-based, fluorescence, Fluo-8 calcium dye | parental CHO-K1, ATP-induced calcium, Fluo-8 fluorescence | inhibition, % at 5.6 µM | 330,000 tested, 0.63% active | AID 463079, 2010;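 active = inhibition above that plate's mean sample inhibition plus 3 SD, cut at about 26% in these data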;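 also: 0% = ATP-challenged DMSO wells and 100% = DMSO wells without ATP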
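Material – parental CHO cells · Reagent – ATP stimulus · Compound – single nominal dose of 5.6 µM per compound · Detection – Fluo-8 fluorescence · Read-out basis – percent inhibition of calcium signal · Controls – ATP-challenged DMSO wells low, unchallenged DMSO wells high · Repeats – no replicates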
Numbers without * were called inactive; . = no result given. An excerpt weighted towards active compounds, which were near 2.7% of everything screened.

SMILES	V1aR counter	OXTR potentiate	OX1R antag-1	OXTR agonist	OX1R antag-2	CHO parental Ca
O=C(COc1cccc(C(F)(F)F)c1)NNC(=O)c1ccc(=O)[nH]c1	1	3	3	1	-4	0
CC(=O)Nc1ccc(Nc2cc(C)c3ccccc3n2)cc1	1	-6	16	1	-12	-13
Cc1ccccc1NC(=O)c1ccc([N+](=O)[O-])o1	-1	-10	70*	0	-4	4
Cc1ccc(S(=O)(=O)N2[C@@H](c3cccc(Cl)c3)C(C(=O)O)=CC[C@H]2c2ccc(Cl)cc2)cc1	-1	-15	74*	-1	30	-1
Cc1nn(CC(=O)Nc2nnc(C(C)C)s2)c(=O)c2ccccc12	1	-4	6	1	-4	-9
COCCCNC(=O)c1ccccc1N(Cc1ccccc1)S(=O)(=O)c1ccccc1	-1	1	13	0	-21	-12
CCN(CC)C(=O)[C@H]1C[C@H](CC(=O)NCCc2ccccn2)C(=O)N2CCc3c([nH]c4cc(CCC(=O)N(C)C)ccc34)[C@]12C	.	.	9	.	-3	5
O=C1CN(c2nc(-c3cccnc3)nc3sc4c(c23)CCCC4)CCN1	-2	-7	47	-2	-32	-6
Cc1ccc(C(=O)Nc2ccc3c(c2)C(=O)N(CC2CCCO2)C3=O)cc1 (centres undefined)	3	-8	10	1	9	-10
CCOC(=O)C1=C(C)NC(C)=C(C(=O)OCC)C1C(=O)OCC(=O)NCc1ccco1	0	1	7	-1	-24	-18
COc1ccc(S(=O)(=O)Nc2cccc(S(=O)(=O)N3CCCCC3)c2)cc1	2	-1	50*	3	-5	-26
O=C(/C=C/c1ccc([N+](=O)[O-])cc1)OCC(=O)N1CCOCC1	0	-3	70*	0	4	0
CCCCCC/C(C)=C1/SC(=S)NC1=O	6	-1	45*	5	14	-6
CCOc1cc(/C=N/NC(=O)C(N)=O)cc(Br)c1O	0	0	13	0	-11	-10
CCOC(=O)c1cn2nc(SCc3ccccc3)nc2nc1C	1	1	13	0	-8	-6
CCOC(=O)/C=c1\s/c(=C(\C#N)C(N)=O)n(-c2ccccc2)c1=O	2	-1	57*	-1	-12	-9
CCOC(=O)c1[nH]c(C)c(C(=O)OCC(=O)N(Cc2ccccc2)C(C)C)c1C	2	0	10	0	-2	-22
COc1cccc2c3c(c(C)nc12)CCN3c1ccccc1	0	-8	64*	2	-11	8
O=C(Nc1cccc(S(=O)(=O)Nc2ccccc2F)c1)c1ccc2ccccc2n1	0	-11	82*	-1	22	-11
COc1ccc(CNc2nc3ccccc3n2C)c(OC)c1	4	1	22	4	-20	-14
COc1cc(/C=C/c2ccc3cccc(OC)c3n2)c(O)c([N+](=O)[O-])c1	-1	-5	11	-2	-18	-5
CC(C)(C)NC(=O)C(c1ccc(O)cc1)N(C(=O)CCC(=O)Nc1nccs1)c1ccc(F)cc1 (centres undefined)	0	-3	17	0	-34	-24
O=C(NNC(=O)c1cc(-c2ccncc2)nc2ccccc12)c1ccccc1O	0	-9	20	0	-30	-20
CCc1ccc(S(=O)(=O)NCc2csc(-c3cccnc3)n2)s1	4	-9	64*	1	8	-21
COc1ccccc1C(=O)NC(=S)Nc1cccnc1Cl	0	4	47*	-2	-9	-22
SMILES	V1aR counter	OXTR potentiate	OX1R antag-1	OXTR agonist	OX1R antag-2	CHO parental Ca
COc1cc(/C=C2\CC/C(=C\c3cc(OC)c(OC)c(OC)c3)C2=O)cc(OC)c1OC	0	-10	15	-2	-32	-21
COc1ccc(C(=O)OCC(=O)Nc2nnc(-c3ccccc3)o2)cc1	0	-9	52*	-1	-12	-12
Nc1ccc(NC(=O)c2ccccc2)c2c1C(=O)c1ccccc1C2=O	2	-6	21	0	-14	-16
CCOc1ccc2nc3ccc4[nH]onc4c3c2c1	0	-7	44*	0	43	-8
O=C(NN1CCOCC1)c1cnn2c(C(F)F)cc(-c3ccccc3)nc12	0	0	40*	-1	-15	-18
CC(=O)Nc1ccc(S(=O)(=O)N(Cc2ccccc2)c2ccccc2)cc1	-1	-12	66*	0	8	-10
CSc1ccccc1NC(=O)CSCc1nc2sc(C)c(C)c2c(=O)[nH]1	-1	0	24	-2	-20	-24
O=C(Nc1nnc(CSCc2ccccc2F)s1)c1cccc([N+](=O)[O-])c1	10	-16	43*	7	-17	-4
CC1(C(=O)N/N=C/c2ccc([N+](=O)[O-])o2)CC1(Br)Br (centres undefined)	2	-5	73*	2	6	5
O=C(CNC(=O)c1ccccc1Cl)N/N=C/c1ccc([N+](=O)[O-])s1	0	-3	51*	2	-24	-3
CC(C)c1ccc(NC(=O)CSC(C)c2nc3ccccc3c(=O)[nH]2)cc1 (centres undefined)	0	-6	63*	0	2	-5
CCOc1ccccc1NC(=O)Nc1ccsc1C(=O)OC	-1	-5	44	0	-24	-17
CC1=C(C(=O)Nc2cccc(C(=O)N3CCN(c4cccc(C(F)(F)F)c4)CC3)c2)SCCO1	12	-14	9	10	62*	40*
Cc1ccc(S(=O)(=O)N2CCN(c3ccnc4cc(Cl)ccc34)CC2)cc1	3	-19	31	4	53*	56*
Cc1noc(C)c1S(=O)(=O)Nc1ccc2c(c1)C(=O)N([C@H](C)CO)C[C@H](C)[C@@H](CN(C)C(=O)NC1CCCCC1)O2	0	3	11	-1	9	-13
COc1ccc(-c2sc3ccc(N4CCOCC4)cc3c2C#CCCO)cc1	0	-8	17	4	6	4
O=C(OCc1nnc(-c2ccccc2)o1)c1ccc([N+](=O)[O-])s1	0	4	47*	1	2	-4
O=C(CSc1cn(CCNC(=O)c2cccs2)c2ccccc12)NCC1CCCO1 (centres undefined)	2	-4	22	1	-1	-13
